Each compound was assayed on Rattus norvegicus (assay: The compound was tested for oral delivery of calcitonin, activity is measured as reduction in serum calcium levels at 400 mg/kg and dose of calcitotin is 10 ug/kg). Settings: not given.
Type: functional
Outline: (§1)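 Male Sprague-Dawley rats (125–150 g; groups of 6–7) were anesthetized with ketamine 44 mg/kg plus thiazine 0.5 mg/kg. They were given an aqueous pH 7.2 solution of compound with salmon calcitonin (400 mg/kg and 10 μg/kg) by oral gavage at 2 mL/kg. Control groups received calcitonin alone or compound alone. Tail-artery blood was sampled serially, and serum calcium was measured with a kit; results are % decrease, mean ± SE.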

Structure (SMILES)	Ca2+ reduction
CC(C)C[C@H](NC(=O)c1ccc([N+](=O)[O-])cc1)C(=O)O	-11.8
CC(C)C[C@H](NC(=O)C1CCCC(C)C1)C(=O)O (stereo partly drawn)	-13.69
CC(C)C[C@H](NC(=O)CCC1CCCCC1)C(=O)O	-14.97
CC(C)C[C@H](NC(=O)C1CCCCC1C)C(=O)O (stereo partly drawn)	-18.27
CC(C)C[C@H](NC(=O)C1CCCCC1)C(=O)O	-21.82
CC(C)C[C@H](NC(=O)C1CCCCC1)C(=O)O.N=C(N)NCCC[C@H](NC(=O)C1CCCCC1)C(=O)O.O=C(N[C@@H](Cc1ccc(O)cc1)C(=O)O)C1CCCCC1	-33.9
CC(C)C[C@H](NC(=O)C1CCC(C)CC1)C(=O)O (stereo partly drawn)	-15.52
CC(C)C[C@H](NC(=O)c1ccccc1)C(=O)O	-12.9
CC(C)C[C@H](NC(=O)c1ccccc1[N+](=O)[O-])C(=O)O	-6.61
CC(C)C[C@H](NC(=O)c1cccc([N+](=O)[O-])c1)C(=O)O	-14.5
CC(C)C[C@H](NC(=O)C1CCCCCC1)C(=O)O	-19.76
CC(C)C[C@@H](NC(=O)C1CCCCC1)C(=O)O	-18.32

Species on record: Rattus norvegicus
Test: The compound was tested for oral delivery of calcitonin, activity is measured as reduction in serum calcium levels.
Type: functional
Parameters: unit not given beside the values
Settings: not given
Outline: as §1

Structure (SMILES)	Ca2+ reduction
COc1cccc(C(=O)N[C@@H](CC(C)C)C(=O)O)c1	-7.9
CC(C)C[C@H](NC(=O)C1CCCCC1C(=O)O)C(=O)O (stereo partly drawn)	-10.47
CC(C)C[C@H](NC(=O)C1CCCC1)C(=O)O	-6.28
CC(C)C[C@H](NC(=O)C1CC1)C(=O)O	-3.87

What follows are compounds tested against Serine protease 1 (Homo sapiens) (UniProt P07477) (assay: The compound was tested for inhibitory activity against trypsin at 10 mg/mL). Settings: not given.
Outline: (§2)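 Trypsin activity was taken from USP pancreatin at 1 mg/mL final, in 50 mM potassium phosphate pH 7.6 at 37 °C. Test compound was preincubated with enzyme for 10 min. The reaction was started with N-benzoyl-L-arginine p-nitroanilide (300 μM final), and p-nitroaniline formation was followed at 400 nm over 12 min. Percent inhibition was calculated at 12 min from reaction rates versus compound-free controls.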

Serine protease 1 (Homo sapiens), sequence (P07477 whole entry): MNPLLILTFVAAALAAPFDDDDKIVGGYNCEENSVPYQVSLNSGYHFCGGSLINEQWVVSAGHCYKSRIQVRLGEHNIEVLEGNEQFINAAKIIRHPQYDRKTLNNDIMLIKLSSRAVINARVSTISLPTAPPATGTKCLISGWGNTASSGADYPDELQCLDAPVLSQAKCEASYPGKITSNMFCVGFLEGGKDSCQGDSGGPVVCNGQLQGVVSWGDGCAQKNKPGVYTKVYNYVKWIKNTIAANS

inhibition	Structure (SMILES)
39%	CC(C)C[C@H](NC(=O)C1CCCCC1)C(=O)O

The compounds below were run against Serine protease 1 (Homo sapiens) (UniProt P07477) (assay: The compound was tested for inhibitory activity against trypsin, activity is expressed as %inhibition.). Settings: concentration not given here.
Outline: as §2

inhibition	Structure (SMILES)
44%	O=C(N[C@H](C(=O)O)c1ccccc1)C1CCCCC1

Species on record: Rattus norvegicus
Test: The compound was tested for oral delivery of interferon-alpha in rats.
Settings: not given

Structure (SMILES)	Amount delivered
O=C(N[C@H](C(=O)O)c1ccccc1)C1CCCCC1	3808 pg/mL

These compounds were tested on Rattus norvegicus (assay: The compound was tested for oral delivery of interferon-alpha in rats.(compound dose=800 mg/kg; inf-alpha dose= 1 mg/kg)). Settings: not given.

Structure (SMILES)	Amount delivered
O=C(N[C@@H](Cc1ccc(O)cc1)C(=O)O)C1CCCCC1	3422 pg/mL
O=C(N[C@H](C(=O)O)c1ccccc1)C1CCCC1	4707 pg/mL
O=C(CC1CCCCC1)N[C@H](C(=O)O)c1ccccc1	6401 pg/mL
O=C(N[C@H](C(=O)O)c1ccccc1)C1CCCCCC1	4066 pg/mL
NC(=O)NCCC[C@H](NC(=O)C1CCCCC1)C(=O)O	1922 pg/mL
N=C(N)NCCC[C@H](NC(=O)C1CCCCC1)C(=O)O	2107 pg/mL
NCCCC[C@H](NC(=O)C1CCCCC1)C(=O)O	3340 pg/mL
O=C(N[C@@H](Cc1ccccc1)C(=O)O)C1CCCCC1	611 pg/mL
O=C(N[C@H](C(=O)O)c1ccccc1)c1ccccc1O	757 pg/mL
CCC(C)[C@H](NC(=O)C1CCCCC1)C(=O)O (stereo partly drawn)	340 pg/mL
O=C(N[C@H](C(=O)O)c1ccccc1)c1ccccc1	8427 pg/mL
O=C(CCC1CCCCC1)N[C@H](C(=O)O)c1ccccc1	3026 pg/mL

What follows are compounds tested on Rattus norvegicus (assay: The compound was tested for oral delivery of interferon-alpha in rats.(compound dose=400 mg/kg; inf-alpha dose= 250 ug/kg)). Settings: not given.

Structure (SMILES)	Amount delivered
O=C(N[C@H](C(=O)O)c1ccccc1)C1CCCCC1	434 pg/mL

What follows are compounds tested on Rattus norvegicus (assay: The compound was tested for oral delivery of interferon-alpha in rats.(compound dose=400 mg/kg; inf-alpha dose= 500 ug/kg)). Settings: not given.

Structure (SMILES)	Amount delivered
O=C(N[C@H](C(=O)O)c1ccccc1)C1CCCCC1	2598 pg/mL

Source: ChEMBL document CHEMBL1128326, “N-acylated alpha-amino acids as novel oral delivery agents for proteins” (1995)
